# Laboratory results from ChEMBL document CHEMBL4513216, “Probing the Open Global Health Chemical Diversity Library for Multistage-Active Starting Points for Next-Generation Antimalarials” (ACS Infect Dis, 2020).
# Experiment: Toxicity liver stage against HepG2, at 10uM
# Format: cell-based
# Parameters: test concentration 10 uM, cell line HepG2-A16-CD81EGFP
# Conditions: human, HepG2-A16-CD81EGFP cells; read-out: INHIBITION
# Summary of the method: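 Uninfected HepG2-A16-CD81EGFP cells, 3 × 10^3 per well, 1536-well, plated on prespotted compound at 10 μM final, parasite-free screening media added to match infected plates; puromycin 10 μM positive, DMSO 0.5% negative; run in parallel with 48 h PbLuc assay at 37 °C, 5% CO2; viability by CellTiter-Glo luminescence, normalized to controls.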
row,Compound,cytotoxicity at 10 µM
1,CC(C)c1nc(CN2CCN(C(=O)CN3CCOCC3)CC2)no1,-7.8%
2,O=C(CCn1nc(C(=O)Nc2ccccc2)ccc1=O)Nc1nccs1,-2.83%
3,O=C1CCNc2cc3c(cc2CN1CC1CC1)OCO3,-5.83%
4,COc1ccc(-c2nc(C#N)c(N(C)C)o2)cc1S(=O)(=O)N(C)C,-7.19%
5,Cc1nc(C(=O)N2CCN(S(C)(=O)=O)CC2)c(-c2ccccc2)s1,3.23%
6,O=C1CSC(C(F)(F)F)c2c(O)nn(C3CCCC3)c2N1 (configuration not stated),3.49%
7,CC(C)Cn1cnc2ccc(NC(=O)CCCn3cccn3)cc2c1=O,-4.06%
8,COc1cccc2sc(OC3CN(C(=O)C4=COCCO4)C3)nc12,4.91%
9,CC(C)N(C)C(=O)C1=NOC2(CCN(C(=O)c3cccn3C)C2)C1 (configuration not stated),-122%
10,Cc1cccc(Cn2c(=O)[nH]c3csnc3c2=O)c1,3.46%
11,O=C(NCCN1CCNCC1)c1nc2ccccc2c(=O)[nH]1,8.19%
12,O=C(c1nc(COc2ccc3c(c2)OCO3)no1)N1CCCC1,10.3%
13,O=C1NC(c2ccccc2)=N[C@@]12CC[C@@H]1CN(Cc3ccco3)C[C@@H]12,-4.34%
14,CN1CC(Oc2ccc(Cl)cc2)=NC(SCC(=O)c2ccccc2)=N1,-0.731%
15,Cc1cc(NCCCOC(C)C)c2nncn2n1,6.17%
16,O=C(Nc1cc(-c2ccccn2)no1)C1CC1,-5.34%
17,CC(=O)N1CCC1c1cc(N2CCNC(=O)C2)nc(C)n1 (configuration not stated),-1.62%
18,Cc1noc(C2(C)CCCN(C(=O)C(C)C)C2)n1 (configuration not stated),-3.97%
19,NC(=O)c1cnc(-c2ccccc2)nc1CCNC(=O)CN1CCCC1,-1.25%
20,Cc1cc(-c2ccccc2C(=O)O)nc(C2CCCN2S(C)(=O)=O)n1 (configuration not stated),-3.67%
21,Cn1c(CN2CCCc3cc(F)cc(F)c32)cc(=O)n(C)c1=O,17.3%
22,Cn1cc(C(O)CNC(=O)c2sccc2OC(F)F)cn1 (configuration not stated),0.606%
23,CC(C(=O)NC1CC1)S(=O)(=O)Cc1nc(Cc2ccccc2)no1 (configuration not stated),5.42%

row,Compound,cytotoxicity at 10 µM
1,CN(C)c1nc(CNC(=O)NC2CCc3ccccc32)cs1 (configuration not stated),-3.41%
2,CCN(CC)S(=O)(=O)NC1CCN(c2ccc(OC)cc2)CC1,3.38%
3,CCN(CC1CCOC1)C(=O)Cn1nnn(-c2cccs2)c1=O (configuration not stated),-49.7%
4,CCn1ccnc1CNCc1ccc(C)cc1OC(C)(C)C,1.03%
5,CSCc1cc(F)ccc1CNC(=O)N1CCOCC1,8.06%
6,CC1CCCN(CCCNC(=O)c2cn(C)nc2-c2cccnc2)C1 (configuration not stated),-3.24%
7,CC(CCc1ccccc1F)C(=O)NS(C)(=O)=O (configuration not stated),3.12%
8,O=C1CCCN1Cc1nnc(SCc2ccc3c(c2)CCC3)o1,2.03%
9,Cc1ccc(-c2noc(CN3CCC(c4ccn[nH]4)CC3)n2)cc1,12.6%
10,O=S(=O)(CCNCc1ccc(Cl)cc1)N1CCOCC1,4.68%
11,CCc1noc(CN(Cc2cccs2)C2CC2)n1,1.44%
12,O=C(O)c1nnn(-c2cccc(C(F)(F)F)c2)c1C1CC1,-2.02%
13,CC(C)c1nnc2n1CC(CNCc1nc3ccccc3o1)CC2 (configuration not stated),-1.85%
14,Cc1cccc(N(CCC(N)=O)C(=O)c2cnccn2)c1,-1.74%
15,CCc1nc(C(=O)N2CCN(Cc3ccc(Cl)cc3)CC2)c[nH]1,-6.85%
16,CNC(=O)NC(=O)CN1CCN(CC(F)(F)F)CC1(C)C,10.7%
17,CN(C)C(=O)c1ccccc1NC(=O)N(C)Cc1ccccc1O,-1.03%
18,CCCN(CC1CC1)C(=O)CN1CCCC1c1cnn(C)c1 (configuration not stated),2.45%
19,CN(c1nc(CSc2nnc(Cn3cncn3)o2)cs1)C1CC1,6.6%
20,Cc1cc(NC(=O)CN(c2ccccc2)C(C)C)on1,-1.54%
21,CCCC(=O)NC(C)(C)Cc1ccccc1OC,5.55%
22,CS(=O)(=O)Cc1ccc(CNc2ncc(C#N)cc2Cl)cc1,3.47%
23,CN(Cc1ccco1)C(=O)CN1CCN(C)c2ccccc2C1,-7.2%

row,Compound,cytotoxicity at 10 µM
1,CC1(C)CN(C(=O)c2ccc3nncn3c2)CCS1,-4.5%
2,CCc1nc(CC)n(CC(=O)NCc2cccc(C)c2)n1,-2.25%
3,CCCNC(c1cccnc1)c1ccc(F)cc1F (configuration not stated),-2%
4,CC(C)N(CCCNC(=O)C1CCOCC1)S(C)(=O)=O,0.617%
5,COCCNC(=O)Cn1cc(NC(=O)c2cc(Cl)c(Cl)n2C)cn1,-4.01%
6,O=C(c1cc(F)ccc1Br)N1CCN(C(=O)C2CC2)CC1,4.9%
7,N#CCCCn1nnnc1Cc1ccc(Br)cc1,1.56%
8,Cc1ccc(C2CSCCN2C(=O)c2ccoc2C)o1 (configuration not stated),13.8%
9,CCS(=O)(=O)N1CCN(C(C)c2ncc(-c3ccccc3)o2)CC1 (configuration not stated),3.44%
10,CCC[C@@H](NC(N)=O)C(=O)N1CCc2ccccc2CC1,7.79%
11,CCC1CN(Cc2ccccc2)CCN1Cc1nnc(C2CCC2)o1 (configuration not stated),-11.2%
12,CCOCC1CN(S(=O)(=O)c2cccc(C)c2)Cc2nccn2C1 (configuration not stated),-108%
13,O=C(c1ccnn1-c1ccc2ccccn12)N1CCOCC1,-108%
14,CN(C)c1nccc(-c2cnc(N(C)C)[nH]c2=O)n1,-1.17%
15,CC(C)NC(=O)NCc1cc(-c2cccc(Cl)c2)nn1C,3.66%
16,COc1cc(OC)cc(-n2ccnc2-c2cc3n(n2)CCNC3)c1,-12.2%
17,CN(C)C1CCCN(C(=O)c2cccc(-c3ncc[nH]3)c2)CC1 (configuration not stated),4.2%
18,Cc1cnc(CNC(=O)CC2CCc3ccccc32)cn1 (configuration not stated),-0.862%
19,CCCn1c(C)c(CC(=O)NCC(C)O)c2c1CC(C)(C)CC2=O (configuration not stated),-7.57%
20,Cc1nc(CC(=O)N2CCCC2c2nc(C(C)C)no2)cs1 (configuration not stated),4.33%
21,CSCC(=O)N1CCc2[nH]nc(-c3ccc4c(c3)OCO4)c2C1,-139%
22,CCCn1ccnc1CN1CC[C@@H](NC(=O)c2cccnc2)[C@H](O)C1,-7.31%
23,Cc1cnc(C(=O)N2CCN(C(=O)CC(C)C)[C@@H]3CS(=O)(=O)C[C@@H]32)cn1,-3.06%

row,Compound,cytotoxicity at 10 µM
1,O=C(c1ccc(S(=O)(=O)N2CCNCC2)cc1)N1CCCC(O)C1 (configuration not stated),8.48%
2,CCN(Cc1cnn(C)c1)C[C@H]1CC[C@@H](Cc2ccc(C)nc2)O1,5.24%
3,CC(=O)N1CCc2[nH]cnc2C1C1=CCCN(CCn2cccc2)C1 (configuration not stated),0.375%
4,O=C(Nc1ccc(F)cc1)C1CNCCN1C(=O)CSc1ccncc1 (configuration not stated),-0.316%
5,CC(C)n1cc(CN(Cc2ccsc2)CC2CCCO2)cn1 (configuration not stated),-7.89%
6,Cc1ccc(Oc2ncccc2CNC(=O)C2COC(=O)N2)c(F)c1F (configuration not stated),1.82%
7,COCCN1CCC(CNc2nccc(-c3cnn(C)c3)n2)CC1,-130%
8,Cc1ccc(C(=O)N2CCCC(N)CC2)cc1N1CCNC1=O (configuration not stated),-4.35%
9,c1cc(CCNc2ncnc3c2CCN(Cc2ccoc2)CC3)ccn1,9.08%
10,Cc1nc(N2Cc3cnn(Cc4ccc(F)cc4)c3C2)no1,-3.05%
11,Cc1cnccc1NCCNC1CCSCC1,-9.44%
12,Cc1c(-c2c(-c3ccccc3)ncn2[C@H](CO)C(=O)O)cnn1C,4.28%
13,COCCN(C)C[C@@H]1CN(C(=O)c2ccc(C)c(Cl)c2)C[C@@H]1CO,-0.678%
14,CCCNC(=O)C(C)Oc1ccc(F)cc1 (configuration not stated),-3.76%
15,CCCN1CCC(Cc2noc(-c3cc4cccnc4nc3C)n2)CC1,-0.749%
16,CCCS(=O)(=O)N1C[C@H]2OC(=O)N(CCc3cccc(Cl)c3)[C@H]2C1,-2.12%
17,CN(C)C(=O)c1ccc2c(c1)N(C)C(CC(=O)NC(C)(C)CO)CO2 (configuration not stated),8.38%
18,CCC(CO)N(Cc1ccccn1)C(=O)c1ccc2c(c1)CCO2 (configuration not stated),-14.2%
19,CN(Cc1ccon1)C(=O)C1CC(=O)N(Cc2ccncc2)C1 (configuration not stated),-0.368%
20,CC(C)(C)c1ccn(C2(C(=O)O)CCN(c3nccc(N)n3)CC2)n1,-6.69%
21,c1ccc(Cc2noc(CN3CCOC(Cn4cncn4)C3)n2)cc1 (configuration not stated),1.28%
22,Cc1nc(C2CCCN2CC(=O)N(C)Cc2ccsc2)no1 (configuration not stated),-8.21%
23,CC(C(=O)NCc1ccnc(N2CCCC2)c1)n1cccn1 (configuration not stated),0.309%

row,Compound,cytotoxicity at 10 µM
1,COC(=O)c1cc(C(=O)N2CCCCC2C)n(-c2ccccc2)n1 (configuration not stated),-13.7%
2,CCn1cnnc1C1CCN(C(=O)c2cc3c(s2)CCCC3)CC1,-1.76%
3,CCCc1noc(CCC(=O)N2CCCC2c2ccncc2)n1 (configuration not stated),-2.42%
4,c1cnn(-c2ccc(CN3CCCC(Cn4cncn4)C3)cc2)c1 (configuration not stated),-2.63%
5,CCc1n[nH]c(C2CN(Cc3nnc(C4CC4)o3)CCO2)n1 (configuration not stated),-14.3%
6,Cc1nc(CN2CCCC(N(C)Cc3nccn3C)C2)no1 (configuration not stated),-16.8%
7,Cc1nc(C(=O)N2CCCC2c2c(C)nn(C)c2C)cs1 (configuration not stated),-15.8%
8,CCn1cc(CN2CCCN(C(=O)CCCn3cncn3)CC2)cn1,-12.5%
9,Cc1cn2c(n1)CCC(NC(=O)c1ccc(CS(C)(=O)=O)o1)C2 (configuration not stated),-5%
10,c1cnn(CC2CCCN2Cc2nc(-c3ccoc3)no2)c1 (configuration not stated),-7.07%
11,COC(=O)C(c1cc(F)ccc1F)N(C)C(=O)c1csnn1 (configuration not stated),0.144%
12,CC(NC(=O)NCc1ccc(Cl)cc1)c1ccccn1 (configuration not stated),3.42%
13,Cc1nc(C2CCCN(C(=O)c3ccc(N4CCCC4)nc3)C2)no1 (configuration not stated),-3.06%
14,c1nnc(Nc2cncc(C3CCCN3)n2)s1 (configuration not stated),3.58%
15,CC(C)c1nn(C)c(N(C)C)c1CNC1CCN(C2CC2)CC1,5.6%
16,CC(C)N(CC(=O)O)Cc1cccc(Br)c1,-8.67%
17,CN(C)C(=O)COCc1nn(C)c2c1CCN(Cc1ccco1)C2,-131%
18,Cc1nn(C)c(Cl)c1CNCc1cccnc1N1CCN(C)CC1,-9%
19,CNC(=O)[C@H]1C[C@H]2CN(C(=O)Nc3ccc(F)cc3)C[C@@H]1O2,3.28%
20,Cc1cnn(CC2CN(C=C3NN=C(c4occc4C)O3)CCO2)c1 (configuration not stated),-2.9%
